Compound activity as filed in PubChem.
GSTO1 counter – counter-screen for RBBP9 inhibitors: inhibitors of human GSTO1 | recombinant GSTO1, activity-based probe fluorescence polarization | AID 1974 | 300,000 compounds, 1.1% hits | inhibition, % at 5.96 µM;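 active = inhibition above the campaign mean inhibition plus 3 SD, cut at about 35% in these data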
proCasp7 act – counter-screen for procaspase-3 activators: activators of human procaspase-7. recombinant procaspase-7, Ac-DEVD-pNA absorbance 405 nm; D23A/D198A/D206A triple mutant, cannot self-cleave; scale: DMSO 0, 5 µM enzyme 100. activation, % at 8.5 µM. 330,000 compounds, 0.093% hits. P55210;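 active = percent activation above the screen-wide mean plus 3 SD, cut at about 25% in these data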
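Assay system: Uncleavable procaspase-7 mutant enzyme; Input: 2 µM procaspase-7 mutant as dispensed; Also added: DEVD-pNA substrate; Medium: Zinc-free HEPES pH 7.4 with 300 mM NaCl, 0.01% Triton X-100; Timing: 1 h compound preincubation, 2 h substrate cleavage, 25 °C; Measured by: Epi-absorbance of released pNA at 405 nm, two timepoints.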
ZTA DNA inh – blocks Epstein-Barr virus ZTA, an EBNA-1 counter-screen | AID 2234 | P03206 | inhibition, % at 11 µM | ZTA-DNA binding, fluorescence polarization | 320,000 compounds, 0.15% hits; in the data active = inhibition above about 33%
procasp3 activ – activates human procaspase-3. 330,000 compounds, 0.11% hits. AID 463141. recombinant procaspase-3 D3A, Ac-DEVD-pNA absorbance 405 nm. activation, % at 8.5 µM. P42574;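 active = activation above the mean of all tested compounds plus 3 SD, cut at about 21% in these data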
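Assay system – Procaspase-3 D3A mutant · Benchmarks – DMSO low control, extra-enzyme high control · Technique – 405 nm absorbance of p-nitroaniline, reads at 0 and 120 min · Doses – 8.5 µM nominal · Measure – % activation between DMSO and enzyme-spiked controls · Also added – Ac-DEVD-pNA chromogenic peptide substrate · Schedule – 1 h compound preincubation, 2 h substrate hydrolysis at 25 °C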
EBNA-1 inhibitor – blocks EBNA-1 binding to DNA; EBNA-1 DNA binding, fluorescence polarization; inhibition, % at 14.8 µM; 300,000 compounds, 0.34% hits; AID 1950; in the data active = inhibition above about 28%
Apaf1 inhib – human Apaf-1 inhibition; O14727; reconstituted apoptosome caspase-3 activity, DEVD-Rh110 fluorescence; inhibition, % at 20 µM; 330,000 compounds, 0.71% hits; AID 489030; active = inhibition of at least 40% at 20 µM
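System: Apoptosome proteins | Medium: Hepes pH 7.5 with detergent and BSA | Also added: Cytochrome c trigger plus (Z-DEVD)2-Rh110 caspase-3 substrate | Incubation: 30 min compound preincubation, 50 min activation, room temperature | Detection: Rhodamine 110 fluorescence at Ex 480/Em 540 nm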
Zta DNA confirm – confirmation of Epstein-Barr virus ZTA DNA binding inhibitors | inhibition, % at 11.1 µM | 320 compounds, 30% hits | shares compounds with ZTA DNA inh | Zta-ZRE DNA binding, fluorescence polarization;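 active = mean inhibition across triplicate runs above the hit threshold derived for the original primary screen, cut at about 33% in these data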
EBNA1 counter – blocks EBNA-1 DNA binding in ZTA counter-screen | fluorescence polarization | 320 tested, under 10 active | shares compounds with ZTA DNA inh | inhibition, % at 14.8 µM; call rule not given here
PC3 D3A act – counter-screen for dual procaspase-3/7 activators: human procaspase-3 activation. shares compounds with proCasp7 act. recombinant PC-3 D3A, Ac-DEVD-pNA absorbance 405 nm; aspartates 9, 28, 175 changed to alanine; 100% = enzyme control. activation, % at 8.5 µM. 290 tested, under 10 active. AID 493114;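 active = mean percent activation across triplicates above a set limit taken from the earlier primary procaspase-3 screen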
PC7 dual conf – activates human procaspase-7, confirming dual procaspase activators | shares compounds with proCasp7 act | recombinant procaspase-7, Ac-DEVD-pNA absorbance 405 nm; D23A/D198A/D206A mutant that cannot self-cleave | 290 tested, under 10 active | AID 493115 | activation, % at 8.5 µM;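 active = mean activation above a set limit carried over from the earlier primary screen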
Apaf-1 inh conf – Apaf-1 inhibition, single-dose confirmed. shares compounds with Apaf1 inhib. reconstituted apoptosome, caspase-3 DEVD-Rh110 fluorescence. inhibition, % at 20 µM. 1,800 compounds, 25% hits. AID 504614;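 active = mean inhibition of at least 40% at 20 µM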
Rh110 interf inh – interferes with Rh110 fluorescence, flagging false Apaf-1 inhibitors; shares compounds with Apaf1 inhib; activation (fluorescence interference), % at 20 µM; AID 504615; Rh110 fluorescence interference, quenched caspase reaction; 1,800 tested, under 10 active;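 active = signal rise of 40% or more at 20 µM, treated as a fluorescence artifact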
A number is an active result; n = inactive; x = no result shown. The list is not random: actives were taken first. Their share in the collection is about 1.8%.

SMILES | GSTO1 counter | proCasp7 act | ZTA DNA inh | procasp3 activ | EBNA-1 inhibitor | Apaf1 inhib | Zta DNA confirm | EBNA1 counter | others
COc1ccc(CCNC(=O)C2c3ccccc3C(=O)N2CCC(C)C)cc1OC (configuration not stated) | n | n | 75 | n | n | n | n | n
CCOC(=O)c1cc2c(C)n(-c3ccc(N(C)C)cc3)c(C)c2cc(C(=O)OCC)c1=O | n | n | 159.7 | n | n | n | n | n
Cc1ccc(N=Cc2c(O)ccc3ccccc23)cc1F | n | n | n | n | n | n | x | x
CCc1cc(=O)oc2cc(OC(C)C(=O)NCc3ccccn3)ccc12 (configuration not stated) | n | n | n | n | n | n | x | x
COC(=O)c1ccc(NC(=O)c2ccc(NC(=O)c3ccco3)cc2)cc1 | n | n | 39 | n | n | 44 | 49 | n
O=C(CN1C(=O)/C(=C/c2ccco2)SC1=S)Nc1ccc(C(=O)O)c(O)c1 | n | n | 56.5 | n | n | n | n | n
Nc1cc(S(=O)(=O)Nc2ccccc2Cl)ccc1N1CCCCC1 | x | n | x | n | x | n | x | x
NS(=O)(=O)c1ccc(NC(=O)c2cccc(N3C(=O)c4ccccc4C3=O)c2)cc1 | n | n | 61 | n | n | n | 58 | n
COc1ccc(CCC(=O)Nc2ccc3c(c2)OCCO3)cc1 | n | n | 55.0 | n | n | n | n | n
CN(C)C(=O)CCCCCCCCC(=O)N(C)C | n | n | 33.1 | n | n | n | n | n
COC(=O)c1ccc(C23CC4(C2)[C@H](CN(CC2CCCCC2)[C@@H]4c2ccccc2)C3c2ccc(Cl)nc2)cc1 (some centres not stated) | n | n | n | n | n | n | x | x
CN(C)S(=O)(=O)c1cc(NC(=O)COC(=O)Cc2cccc3ccccc23)ccc1Cl | n | n | n | n | n | n | x | x
CCn1c(CSc2n[nH]c(N)n2)nc2cc(C(=O)O)ccc21 | n | n | 34 | n | n | n | 39 | n
COc1ccc(S(=O)(=O)N2CCOCC2)cc1C(=O)N1CCCCC1 | n | n | n | n | n | n | x | x
COc1cccc(CN(C)C(=O)/C=C/c2ccc(S(=O)(=O)N3CCCCCC3)cc2)c1 | n | n | n | n | n | n | x | x
CN(C)c1ccc(N/C=C/C(=O)c2ccc(F)cc2)cc1 | 45.5 | n | 78.3 | n | n | n | n | n
O=C(CCCN1C(=O)/C(=C\c2ccco2)SC1=S)Nc1ccc(O)cc1C(=O)O | n | n | 53.0 | n | n | n | n | n
O=C(NCCCN1CCOCC1)c1ccc(/C=C2\Oc3ccccc3N(Cc3ccccc3F)C2=O)cc1 | n | 49.6 | 48.0 | 22.3 | n | n | n | n | PC3 D3A act=n;PC7 dual conf=n
Cc1cccc(NC(=O)CCNC(=O)c2ccco2)c1 | n | n | 44 | n | n | n | n | n
CCC(=O)Nc1nc2ccc3sc(C)nc3c2s1 | n | n | 34.7 | n | n | n | n | n
NS(=O)(=O)c1ccc(NC(=O)Nc2ccccc2)cc1 | n | n | n | n | n | n | x | x
COCC1CCCCN1C(=O)c1ccc2nc(Cc3ccc(OC)c(OC)c3)oc2c1 (configuration not stated) | n | n | 34.7 | n | n | n | n | n
CCN(C(=S)NCc1ccccc1)c1cccc2ccccc12 | n | n | n | n | n | n | x | x
Cc1ccc(-c2nn3c(C)nnc3c3ccccc23)cc1S(=O)(=O)NC(C)(C)CO | n | n | n | n | n | n | x | x
CCn1c(CSc2nnc(-c3ccncc3)n2CCOC)nc2cc(C(=O)O)ccc21 | n | n | 37 | n | n | n | n | n
SMILES | GSTO1 counter | proCasp7 act | ZTA DNA inh | procasp3 activ | EBNA-1 inhibitor | Apaf1 inhib | Zta DNA confirm | EBNA1 counter | others
Cc1c(C(=O)OCC(=O)NC(=O)NC2CCCCC2)cccc1[N+](=O)[O-] | x | n | x | n | x | n | x | x
CS(=O)(=O)N(CC(=O)Nc1cccc(Br)c1)Cc1ccccc1 | x | x | x | x | x | n | x | x
Nc1nc(N)c2cc(Sc3ccc4ccccc4c3)ccc2n1 | n | n | 34 | n | n | n | n | n
Cc1ccccc1OCCNC(=O)/C=C/c1ccccc1 | n | n | 129 | n | n | n | n | n
CCCCNC(=O)c1ccc(/C=C2\Oc3ccccc3N(C)C2=O)cc1 | n | n | n | n | n | n | x | x
CN[C@@H]1CC[C@H](c2ccc(Cl)c(Cl)c2)c2ccccc21 | x | x | x | x | x | n | x | x
COc1cc(C)c2c(c1C=O)Oc1c(c(C)c(O)c3c1C(O)OC3=O)OC2=O (configuration not stated) | n | n | 66.6 | n | n | 55.8 | 62.6 | n | Apaf-1 inh conf=n;Rh110 interf inh=n
Cc1cccc(NCC(=O)N/N=C\c2ccccn2)c1 | n | n | n | n | n | n | x | x
COc1ccc(-n2nc(C(=O)NCC(=O)N3CCC(C(N)=O)CC3)c3ccccc3c2=O)cc1 | n | n | n | n | n | n | x | x
COc1ccc(Nc2nc(C)nc3c2oc2ccccc23)c(OC)c1 | n | n | 39 | n | n | n | n | n
COc1ccc(C(=O)N(C)CCCC2CCCC2)cc1OC1CCN(C(C)C)CC1 | n | n | 34 | n | n | n | n | n
Cc1ccc(C(=O)CCC(=O)Nc2ccc(C)cn2)cc1 | x | n | n | n | x | n | x | x
CC1(C)Cc2c(sc(NC(=O)COc3cccc4ccccc34)c2C#N)C(C)(C)N1 | n | n | 48.2 | n | n | 46.5 | 51.3 | n | Apaf-1 inh conf=n;Rh110 interf inh=n
